Calls of active or inactive are those of the source. The calls are words filed in the database; no cut-off is given here.
Assays:
Aorta [1] = experiment: Vasorelaxant activity in Wistar rat endothelium-denuded aortic rings assessed as reduction of KCl-induced contraction in presence of glibenclamide; assay type: functional, tissue-based
Method in brief: (§1)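 Endothelium-denuded Wistar rat aortic rings; 1 μM glibenclamide added before the 25 mM KCl contraction, then test agent added cumulatively in 3-fold increasing concentrations. Vasorelaxation expressed as % of KCl-induced tone; pIC50 from the half-reduction of tone; 5−10 experiments.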

Aorta [2] = experiment: Vasorelaxant activity in Wistar rat endothelium-denuded aortic rings assessed as reduction of KCl-induced contraction; assay type: functional, tissue-based
Method in brief: (§2)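 Thoracic aortic rings from male Wistar rats (250−350 g), endothelium removed. Removal confirmed by <10% relaxation to 10 μM ACh. Rings contracted with 25 mM KCl; at plateau, test agent added cumulatively in 3-fold increasing concentrations. DMSO stocks (10 mM) diluted in water. Emax given as % of KCl tone; pIC50 is the half-reduction of tone; 5−10 experiments.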

Aorta [3] = experiment: Vasorelaxant activity in Wistar rat endothelium-denuded aortic rings assessed as reduction of KCl-induced contraction relative to control; assay type: functional; method in brief: as §2
Aorta [4] = experiment: Vasorelaxant activity in Wistar rat endothelium-denuded aortic rings assessed as reduction of KCl-induced contraction in presence of glibenclamide relative to control; assay type: functional; method in brief: as §1
[5] = (§3) Activation of ATP-sensitive potassium channel in human aortic smooth muscle cells assessed as membrane hyperpolarization by DiBAC4(3) dye-based spectrofluorimetric analysis
Method in brief: (§4)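 HASMCs grown in medium 231 with SMGS at 37 °C, 5% CO2, seeded on gelatin 24 h before use. Loaded 1 h with 2.5 μM DiBAC4(3) in HEPES buffer pH 7.4 at room temperature. Fluorescence read at ex 488 / em 520 nm before and after compound. Relative fluorescence decrease (Ft−F0)/F0 expressed as % of the 100 μM LCRK effect. pEC50 derived; six replicates.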

Homo sapiens [6] = species: Homo sapiens; experiment: Activation of ATP-sensitive potassium channel in human aortic smooth muscle cells assessed as membrane hyperpolarization at 10 uM by DiBAC4(3) dye-based spectrofluorimetric analysis in presence of glibenclamide
Method in brief: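 Same DiBAC4(3) setup in HASMCs (2.5 μM dye, 1 h loading, pH 7.4, ex 488 / em 520 nm). Glibenclamide was added 10 min before the test agent. Relative fluorescence decrease expressed as % of the 100 μM LCRK maximal effect; six replicates.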

Rattus norvegicus [7] = species: Rattus norvegicus; experiment: Activation of ATP-sensitive potassium channel in Wistar rat pancreatic islets assessed as reduction in high glucose-induced insulin secretion after 1 hr by radioimmunoassay
Method in brief: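 Islets from male Wistar rats (200−250 g), collagenase isolation, cultured 24 h in RPMI (5.6 mM glucose). Batches of 10 islets preincubated 30 min in KRH pH 7.4 with 2.8 mM glucose and 1% BSA, then incubated 1 h with 2.8 or 16.7 mM glucose ± test agent at 1 to 1000 nM. Released insulin measured by RIA. At least five replicas.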

Homo sapiens [8] = species: Homo sapiens; experiment: Activation of ATP-sensitive potassium channel in human aortic smooth muscle cells assessed as membrane hyperpolarization at 0.1 to 100 uM by DiBAC4(3) dye-based spectrofluorimetric analysis relative to LCRK; method in brief: as §4
Homo sapiens [9] = species: Homo sapiens; experiment: as §3; method in brief: as §4
Aorta [10] = experiment: Vasorelaxant activity in Wistar rat endothelium-denuded aortic rings relative to LCRK; assay type: functional; method in brief: as §2
Rattus norvegicus [11] = species: Rattus norvegicus; experiment: Activation of ATP-sensitive potassium channel in Wistar rat pancreatic islets assessed as reduction in high glucose-induced insulin secretion at 80 uM after 1 hr by radioimmunoassay
Method in brief: (§5)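 Islets from male Wistar rats (200−250 g), isolated by collagenase duct cannulation with density-gradient purification and cultured 24 h in RPMI (5.6 mM glucose). Ten islets per well were preincubated 30 min in KRH pH 7.4 with 2.8 mM glucose and 1% BSA, then incubated 1 h with 16.7 mM glucose ± glibenclamide 1 μM. Released insulin was measured by RIA, at least five replicas.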

Rattus norvegicus [12] = species: Rattus norvegicus; experiment: Activation of ATP-sensitive potassium channel in Wistar rat pancreatic islets assessed as reduction in high glucose-induced insulin secretion at 80 uM after 1 hr by radioimmunoassay in presence of glibenclamide; method in brief: as §5

With `Cc1ccc2c(c1)N(C1=CCCC1=O)CC(C)(C)S2` as the molecule, how does the IC50 (Aorta [1]) read?
Its IC50 is 19500 nM.

What about the IC50 (Aorta [2]) of the same molecule?
Its IC50 is 933 nM.

What about the Emax (Aorta [3]) of the same molecule?
Its Emax is 89%.

What about the Emax (Aorta [4]) of the same molecule?
Its Emax is 78%.

For `CC1(C)Oc2ccc(C#N)cc2[C@@H](N2CCCC2=O)[C@@H]1O` [LEVCROMAKALIM], which IC50 (Aorta [1]) is on record?
Its IC50 is 2510 nM.

What about the IC50 (Aorta [2]) of the same molecule?
Its IC50 is 324 nM.

What about the Emax (Aorta [3]) of the same molecule?
Its Emax is 99%.

And the EC50 [5]?
Its EC50 is 5370 nM.

What about the Activity (Homo sapiens [6]) of the same molecule?
Its Activity is “inactive”.

What about the Emax (Aorta [4]) of the same molecule?
The Emax was 93%.

Which results are given for `CC(C)CN(CC(C)C)S(=O)(=O)c1ccc2c(c1)N(C1=CCCC1=O)CC(C)(C)S2`?
IC50 (Aorta [2]): 794 nM; Emax (Aorta [3]): 85%

Which IC50 (Aorta [1]) does the source give for `O=C1CCC=C1N1CCSc2ccc(C(F)(F)F)cc21` here?
The IC50 was 23400 nM.

What about the IC50 (Aorta [2]) of the same molecule?
Its IC50 is 537 nM.

And the Emax (Aorta [3])?
The Emax was 94%.

What about the Emax (Aorta [4]) of the same molecule?
The Emax was 64%.

Which IC50 (Aorta [1]) does the source give for `CC(=O)c1ccc2c(c1)N(C1=CCCC1=O)CC(C)(C)S2` here?
Its IC50 is 56.2 nM.

What about the IC50 (Aorta [2]) of the same molecule?
The IC50 was 1.45 nM.

What about the Emax (Aorta [3]) of the same molecule?
Its Emax is 88%.

What about the Activity (Rattus norvegicus [7]) of the same molecule?
The Activity was “inactive”.

What about the Emax (Homo sapiens [8]) of the same molecule?
The Emax was 103%.

What about the EC50 [5] of the same molecule?
Its EC50 is 117 nM.

And the Activity (Homo sapiens [9])?
The Activity was “Dose-dependent effect”.

What about the Activity (Homo sapiens [6]) of the same molecule?
Its Activity is “inactive”.

What about the Emax (Aorta [4]) of the same molecule?
Its Emax is 77%.

What about the Ratio (Aorta [10]) of the same molecule?
Its Ratio is 100.

With `CC1(C)CN(C2=CCCC2=O)c2ccccc2S1` as the molecule, how does the IC50 (Aorta [1]) read?
The IC50 was 20900 nM.

And the IC50 (Aorta [2])?
The IC50 was 724 nM.

What about the Emax (Aorta [3]) of the same molecule?
Its Emax is 90%.

What about the Emax (Aorta [4]) of the same molecule?
The Emax was 61%.

For `CC(=O)Nc1ccc2c(c1)N(C1=CCCC1=O)CC(C)(C)S2`, which IC50 (Aorta [2]) is on record?
The IC50 was 6610 nM.

What about the Emax (Aorta [3]) of the same molecule?
The Emax was 97%.

For `CC1CN(C2=CCCC2=O)c2cc(C(F)(F)F)ccc2S1` (stereo not given), which IC50 (Aorta [1]) is on record?
The IC50 was 708 nM.

What about the IC50 (Aorta [2]) of the same molecule?
Its IC50 is 8.32 nM.

What about the Emax (Aorta [3]) of the same molecule?
The Emax was 94%.

What about the Emax (Homo sapiens [8]) of the same molecule?
Its Emax is 106%.

And the EC50 [5]?
Its EC50 is 135 nM.

What about the Activity (Homo sapiens [9]) of the same molecule?
Its Activity is “Dose-dependent effect”.

What about the Activity (Homo sapiens [6]) of the same molecule?
The Activity was “inactive”.

And the Emax (Aorta [4])?
The Emax was 63%.

And the Ratio (Aorta [10])?
Its Ratio is 10.

Which IC50 (Aorta [2]) does the source give for `CC1(C)CN(C2=CCCC2=O)c2cc(N)ccc2S1` here?
The IC50 was 3980 nM.

What about the Emax (Aorta [3]) of the same molecule?
The Emax was 96%.

Which IC50 (Aorta [2]) does the source give for `CC1(C)CSc2ccc(C(F)(F)F)cc2N1C1=CCCC1=O` here?
Its IC50 is 66.1 nM.

And the Emax (Aorta [3])?
The Emax was 89%.

What does the source list for `CC1(C)CN(C2=CCCC2=O)c2cc(C(F)(F)F)ccc2S1`?
IC50 (Aorta [1]): 8.32 nM; IC50 (Aorta [2]): 0.0417 nM; Emax (Aorta [3]): 92%; Emax (Aorta [4]): 96%

With `CCc1ccc2c(c1)N(C1=CCCC1=O)CC(C)(C)S2` as the molecule, how does the IC50 (Aorta [1]) read?
Its IC50 is 6460 nM.

And the IC50 (Aorta [2])?
Its IC50 is 155 nM.

What about the Emax (Aorta [3]) of the same molecule?
The Emax was 97%.

What about the Activity (Rattus norvegicus [7]) of the same molecule?
The Activity was “inactive”.

What about the Emax (Homo sapiens [8]) of the same molecule?
Its Emax is 98%.

And the EC50 [5]?
Its EC50 is 7410 nM.

What about the Activity (Homo sapiens [9]) of the same molecule?
The Activity was “Dose-dependent effect”.

What about the Activity (Homo sapiens [6]) of the same molecule?
Its Activity is “inactive”.

And the Emax (Aorta [4])?
Its Emax is 69%.

With `CC1=Nc2ccc(Cl)cc2S(=O)(=O)N1` as the molecule, how does the Activity (Rattus norvegicus [11]) read?
Its Activity is “Active”.

What about the Activity (Rattus norvegicus [12]) of the same molecule?
Its Activity is “inactive”.

Reference: ChEMBL document CHEMBL2380266, “1,4-Benzothiazine ATP-sensitive potassium channel openers: modifications at the C-2 and C-6 positions” (J Med Chem, 2013)
